Experimental findings from ChEMBL document CHEMBL1126943, “N-substituted dibenzoxazepines as analgesic PGE2 antagonists” (J Med Chem, 1993) are described below.

Experiment [1] concerns Mus musculus. Briefly: Effective dose required for writhing response in mouse […] on ig administration. The following applies: po. It counts as functional. The procedure, abridged: (§1)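 In the mouse phenylbenzoquinone writhing test, male CD-1 mice (20–30 g) were dosed ig or sc. After 25 min, 0.025% phenylbenzoquinone was given ip, and writhes were counted over 10 min beginning 5 min later. Protection meant ≤ half the saline median. The ED50 is the dose protecting 50% of mice, with 95% confidence limits from maximum likelihood.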

For experiment [2], the species on record is Cavia porcellus. Briefly: Antinociceptive activity against PGE-2 in guinea pig ileum at 3 uM. It counts as functional. Particulars: read-out: pA2 (converted). The method in brief: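 Ileum segments (2 cm) from male Hartley guinea pigs were held in modified Tyrode with atropine (0.14 μM) and pyrilamine (2.5 μM), at 37 °C under 95% O2/5% CO2 and 1 g tension. PGE2 concentration–response curves (2 min per dose) were run without and then with test compound. pA2 was calculated from the dose ratio at 3 μM compound.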

Experiment [3] has as its system Mus musculus. In words: Effective dose required for writhing response in mouse […] on sc administration. The format is functional. The procedure, abridged: as §1
For experiment [4], the system named is Mus musculus. In words: Antinociception at dosage of 30 mg/kg administered in 10 mice. It counts as functional. The procedure, abridged:
(§2)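 Male albino CD-1 mice, 20–30 g, were given test compound sc or ig (0.1 mL/10 g) at 30 mg/kg. After 25 min they received 0.025% (w/v) phenylbenzoquinone ip. Writhes were counted for 10 min, starting 5 min later. A mouse counted as protected if its writhes were ≤ half the median of that day's saline group. The result is the number of mice protected.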

Experiment [5] is filed under the species Cavia porcellus. In words: Antinociceptive activity against PGE-2 in guinea pig ileum at 3 uM; inactive. It counts as functional, organism-based.
In experiment [6] the test system is Mus musculus. In words: Compound was evaluated for antinociception at dosage of 30 mg/kg administered in 9 mice. It counts as functional. The method in brief:
as §2

Values joined by “and” are separate entries in the source; they are usually repeats but may differ in a detail not shown here. Identical values can stand only once. Active and inactive are the calls of the source. The calls are words filed in the database; no cut-off is given here.

As for `Cl.O=C(NNC(=O)C(F)(F)C(O)c1ccccn1)N1Cc2ccccc2Oc2ccc(Cl)cc21` (stereo not given), the ED50 in experiment [1] amounted to 9.1 mg/kg; in experiment [3] it was 7.1 mg/kg. The Kb in experiment [2] was 31.6 nM.

Take `Cl.O=C(Cc1cccnc1)NNC(=O)N1Cc2ccccc2Oc2ccc(Cl)cc21`: the No. of mice in experiment [4] (30 mg/kg) is 3 and 5.

In the case of `O=C(CCc1cc[n+]([O-])cc1)NNC(=O)N1Cc2ccccc2Oc2ccc(Cl)cc21`, the No. of mice in experiment [4] is reported as 5.

As to `Cl.O=C(NNC(=O)N1Cc2ccccc2Oc2ccc(Cl)cc21)c1ccccn1`, in experiment [5], the pA2 result was “inactive”. Moreover, the No. of mice in experiment [4] (30 mg/kg) is 3 and 2.

In turn, `CC(=O)Oc1ccccc1C(=O)O` [ASPIRIN] registered a median effective dose (ED50) in experiment [1] of 42.3 mg/kg.

In the case of `O=C(Cc1ccccc1)NNC(=O)N1Cc2ccccc2Oc2ccc(Cl)cc21`, in experiment [2], the Kb was 1000 nM.

In experiment [1], `CC(C)Cc1ccc(C(C)C(=O)O)cc1` (stereo not given) [IBUPROFEN] showed an ED50 of 4.8 mg/kg.

For `CCCCCC(=O)NNC(=O)N1Cc2ccccc2Oc2ccc(Cl)cc21`, the Kb in experiment [2] is 251 nM.

Consider `Cl.O=C(CCc1ccccn1)NNC(=O)N1Cc2ccccc2Oc2ccc(Cl)cc21`, for which the median effective dose (ED50) in experiment [1] was 5.8 mg/kg; in experiment [3], 9.8 mg/kg. Further, the Kb in experiment [2] is 398 nM.

For `Cl.O=C(Cc1ccccn1)NNC(=O)N1Cc2ccccc2Oc2ccc(Cl)cc21`, in experiment [5], the pA2 result is “inactive”. The compound also returned a No. of mice in experiment [4] of 2.

With `Cl.O=C(Cc1ccncc1)NNC(=O)N1Cc2ccccc2Oc2ccc(Cl)cc21`, the No. of mice in experiment [6] was 3; in experiment [4], 1.

Take `Cl.O=C(NNC(=O)N1Cc2ccccc2Oc2ccc(Cl)cc21)c1ccncc1`: the pA2 entry in experiment [5] was “inactive”. The No. of mice in experiment [4] (30 mg/kg) was 1 and 2.

Regarding `Cl.O=C(CCCc1ccccn1)NNC(=O)N1Cc2ccccc2Oc2ccc(Cl)cc21`, the No. of mice in experiment [4] (30 mg/kg) is 4 and 5.

Turning to `Cl.O=C(NNC(=O)C(F)(F)C(O)c1ccncc1)N1Cc2ccccc2Oc2ccc(Cl)cc21` (stereo not given), the 50% effect level in experiment [1] (ED50) was put at a dose of 12.3 mg/kg. In experiment [4], this compound gave a No. of mice of 5.

Turning to `O=C(CCc1cccc[n+]1[O-])NNC(=O)N1Cc2ccccc2Oc2ccc(Cl)cc21`, the No. of mice in experiment [4] (30 mg/kg) is 1 and 3.

Take `Cl.O=C(NNC(=O)N1Cc2ccccc2Oc2ccc(Cl)cc21)c1cccnc1`: in experiment [5], the pA2 result is “inactive”. Also, in experiment [4] (30 mg/kg), the No. of mice was 3 and 1.

In the case of `Cl.O=C(NNC(=O)C(F)(F)Cc1ccccn1)N1Cc2ccccc2Oc2ccc(Cl)cc21`, it took a dose of 9.7 mg/kg to reach the 50% effect level in experiment [1] (ED50).

For the compound `O=C(CCCCCl)NNC(=O)N1Cc2ccccc2Oc2ccc(Cl)cc21` [PINADOLINE], in experiment [2], the Kb is 631 nM.

Consider `CC(=O)NNC(=O)N1Cc2ccccc2Oc2ccc(Cl)cc21`, for which the Kb in experiment [2] is 3160 nM.

Turning to `Cl.O=C(CCc1cccnc1)NNC(=O)N1Cc2ccccc2Oc2ccc(Cl)cc21`, the No. of mice in experiment [4] (30 mg/kg) is 6 and 5.

Regarding `Cl.O=C(/C=C/c1ccccn1)NNC(=O)N1Cc2ccccc2Oc2ccc(Cl)cc21`, the pA2 result in experiment [5] was “inactive”. For the same compound, in experiment [4] (30 mg/kg), the No. of mice was 1 and 2.

Consider `O=C(/C=C/c1cccnc1)NNC(=O)N1Cc2ccccc2Oc2ccc(Cl)cc21`, for which the No. of mice in experiment [4] (30 mg/kg) is 6 and 5.

For `Cl.O=C(CCc1ccncc1)NNC(=O)N1Cc2ccccc2Oc2ccc(Cl)cc21`, the median effective dose (ED50) in experiment [1] turned out to be 6.8 mg/kg; in experiment [3] it was 6.3 mg/kg. The Kb in experiment [2] was 316 nM.

The compound `O=C(CCCc1ccncc1)NNC(=O)N1Cc2ccccc2Oc2ccc(Cl)cc21` showed an ED50 in experiment [3] of 9.7 mg/kg. The same compound displayed a No. of mice in experiment [4] of 6.

As to `CCCC(=O)NNC(=O)N1Cc2ccccc2Oc2ccc(Cl)cc21`, the Kb in experiment [2] was 1000 nM.

Consider `Cl.O=C(/C=C/c1ccncc1)NNC(=O)N1Cc2ccccc2Oc2ccc(Cl)cc21`, for which, in experiment [4] (30 mg/kg), the No. of mice was 2 and 4.
